In ChEMBL document CHEMBL1240522, “Effect of goniothalamin on the development of Ehrlich solid tumor in mice” (Bioorg Med Chem, 2010):
Active and inactive are the calls of the source. No cut-off for these calls is given here.

Key:
Mus musculus [1] = experiment: Acute toxicity in BALB/C mouse assessed as reduction of body weight at up to 300 mg/kg, ip after 15 days; assay type: organism-based; set-up: dose 300 mg/kg, route intraperitoneal; settings: in vivo, 360 h
Summary of the method: (§1)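 Balb/C mice (20–35 g) dosed intraperitoneally at 50, 100 and 300 mg/kg. Observed for 4 h, then daily for 14 days, for body weight loss, locomotion, behaviour (agitation, lethargy), respiration, salivation, tearing eyes, cyanosis and mortality.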

Mus musculus [2] = experiment: Antiinflammatory activity in BALB/C mouse assessed as inhibition of carrageenan-induced paw edema at 30 mg/kg, ip administered 30 mins before carrageenan challenge measured before 6 hrs by plethysmometer; assay type: functional, organism-based; set-up: dose 30 mg/kg
Summary of the method: (§2)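 Balb/C mice, n = 8/group. Right hind paw basal volume measured by plethysmometer. Single ip dose in 0.9% saline vehicle, then carrageenan 2.5% injected intraplantar into the right hind footpad 30 min later. Edema taken as measured minus basal volume at 1.5, 3.0, 4.5, 6.0, 24, 48 and 72 h. Expressed as % inhibition vs vehicle ± standard deviation; ANOVA.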

786-0 = experiment: Cytotoxicity against human 786-0 cells after 48 hrs by sulforhodamine B assay; assay type: functional; settings: 786-0, 48 h
Summary of the method: (§3)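 Cells grown in RPMI 1640 with 5% FBS at 37 °C, 5% CO2, with penicillin/streptomycin. Treated for 48 h with compound in DMSO/RPMI at […]. Fixed with 50% trichloroacetic acid, protein stained with sulforhodamine B and read at 540 nm. TGI (total growth inhibition) obtained by non-linear regression of the concentration–response curves.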

[3] = Antitumor activity against mouse EAC cells xenografted in BALB/C mouse assessed as inhibition of tumor growth at 300 mg/kg, ip administered every 3 days measured on day 15 relative to control; assay type: functional; settings: Ehrlich, route intraperitoneal
Summary of the method: (§4)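 Ehrlich cells kept as ascites by weekly ip passage of 5 × 10^5 cells in mice. Balb/C mice (n = 8/group) inoculated with 2.5 × 10^6 cells into the right hind footpad. Dosed ip every third day from day 3, vehicle 0.9% saline. Tumour volume taken as plethysmometer paw volume minus basal, every third day to day 15. Reported as % inhibition vs vehicle ± SD; ANOVA.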

Mus musculus [4] = experiment: Antiinflammatory activity in BALB/C mouse assessed as inhibition of carrageenan-induced paw edema at 100 mg/kg, ip administered 30 mins before carrageenan challenge measured before 6 hrs by plethysmometer; assay type: functional, organism-based; set-up: dose 100 mg/kg; summary of the method: as §2
Mus musculus [5] = experiment: Antiinflammatory activity in BALB/C mouse assessed as inhibition of carrageenan-induced paw edema at 300 mg/kg, ip administered 30 mins before carrageenan challenge measured after 48 to 72 hrs by plethysmometer; assay type: functional, organism-based; set-up: dose 300 mg/kg; summary of the method: as §2
[6] = Antitumor activity against mouse EAC cells xenografted in BALB/C mouse assessed as reduction of tumor weight at 300 mg/kg, ip administered every 3 days measured on day 15 relative to control; assay type: functional; settings: Ehrlich, route intraperitoneal
Summary of the method: (§5)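 Ehrlich footpad tumour model in Balb/C mice (n = 8/group, 2.5 × 10^6 cells) with ip dosing every third day from day 3 in 0.9% saline. Mice sacrificed on day 15 and both hind paws weighed. Relative tumour weight = (tumour paw − healthy paw weight)/body weight. Reported as % inhibition vs vehicle ± SD; ANOVA.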

NCI-H460 = experiment: Cytotoxicity against human NCI-H460 cells after 48 hrs by sulforhodamine B assay; assay type: functional; settings: NCI-H460, 48 h; summary of the method: as §3
U-251 = experiment: Cytotoxicity against human U251 cells after 48 hrs by sulforhodamine B assay; assay type: functional; settings: U-251, 48 h; summary of the method: as §3
[7] = Cytotoxicity against human NCI-ADR-RES cells after 48 hrs by sulforhodamine B assay; assay type: functional; summary of the method: as §3
OVCAR-3 = experiment: Cytotoxicity against human OVCAR-3 cells after 48 hrs by sulforhodamine B assay; assay type: functional; settings: OVCAR-3, 48 h; summary of the method: as §3
[8] = Antitumor activity against mouse EAC cells xenografted in BALB/C mouse assessed as inhibition of tumor growth at 30 mg/kg, ip administered every 3 days measured on day 7 relative to control; assay type: functional; settings: Ehrlich, route intraperitoneal; summary of the method: as §4
MCF7 = experiment: Cytotoxicity against human MCF7 cells after 48 hrs by sulforhodamine B assay; assay type: functional; settings: MCF7, 48 h; summary of the method: as §3
[9] = Cytotoxicity against human PCO3 cells after 48 hrs by sulforhodamine B assay; assay type: functional; settings: PCO3, 48 h; summary of the method: as §3
Mus musculus [10] = experiment: Antiinflammatory activity in BALB/C mouse assessed as inhibition of carrageenan-induced paw edema at 30 mg/kg, ip administered 30 mins before carrageenan challenge measured before 48 hrs by plethysmometer; assay type: functional, organism-based; set-up: dose 30 mg/kg; summary of the method: as §2
Mus musculus [11] = experiment: Acute toxicity in BALB/C mouse assessed as mortality at up to 300 mg/kg, ip after 4 hrs; assay type: organism-based; set-up: dose 300 mg/kg, route intraperitoneal; settings: in vivo; summary of the method: as §1
[12] = Antitumor activity against mouse EAC cells xenografted in BALB/C mouse assessed as reduction of tumor weight at 100 mg/kg, ip administered every 3 days measured on day 15 relative to control; assay type: functional; settings: Ehrlich, route intraperitoneal; summary of the method: as §5
UACC-62 = experiment: Cytotoxicity against human UACC62 cells after 48 hrs by sulforhodamine B assay; assay type: functional; settings: UACC-62, 48 h; summary of the method: as §3
Mus musculus [13] = experiment: Antiinflammatory activity in BALB/C mouse assessed as inhibition of carrageenan-induced paw edema at 20 mg/kg, ip administered 30 mins before carrageenan challenge measured before 48 hrs by plethysmometer; assay type: functional, organism-based; set-up: dose 20 mg/kg; summary of the method: as §2
Mus musculus [14] = experiment: Antiinflammatory activity in BALB/C mouse assessed as inhibition of carrageenan-induced paw edema at 100 mg/kg, ip administered 30 mins before carrageenan challenge measured before 72 hrs by plethysmometer; assay type: functional, organism-based; set-up: dose 100 mg/kg; summary of the method: as §2
Mus musculus [15] = experiment: Antiinflammatory activity in BALB/C mouse assessed as inhibition of carrageenan-induced paw edema at 100 mg/kg, ip administered 30 mins before carrageenan challenge measured after 3 to 4.5 hrs by plethysmometer; assay type: functional, organism-based; set-up: dose 100 mg/kg; summary of the method: as §2
[16] = Antitumor activity against mouse EAC cells xenografted in BALB/C mouse assessed as inhibition of tumor growth at 300 mg/kg, ip administered every 3 days measured on day 7 relative to control; assay type: functional; settings: Ehrlich, route intraperitoneal; summary of the method: as §4
[17] = Antitumor activity against mouse EAC cells xenografted in BALB/C mouse assessed as inhibition of tumor growth at 100 mg/kg, ip administered every 3 days measured on day 7 relative to control; assay type: functional; settings: Ehrlich, route intraperitoneal; summary of the method: as §4
[18] = Antitumor activity against mouse EAC cells xenografted in BALB/C mouse assessed as inhibition of tumor growth at 100 mg/kg, ip administered every 3 days measured on day 15 relative to control; assay type: functional; settings: Ehrlich, route intraperitoneal; summary of the method: as §4
HT-29 = experiment: Cytotoxicity against human HT-29 cells after 48 hrs by sulforhodamine B assay; assay type: functional; settings: HT-29, 48 h; summary of the method: as §3
Mus musculus [19] = experiment: Acute toxicity in BALB/C mouse assessed as mortality at up to 300 mg/kg, ip after 15 days; assay type: organism-based; set-up: dose 300 mg/kg, route intraperitoneal; settings: in vivo, 360 h; summary of the method: as §1
[20] = Antitumor activity against mouse EAC cells xenografted in BALB/C mouse assessed as reduction of tumor weight at 30 mg/kg, ip administered every 3 days measured on day 15 relative to control; assay type: functional; settings: Ehrlich, route intraperitoneal; summary of the method: as §5
Mus musculus [21] = experiment: Antiinflammatory activity in BALB/C mouse assessed as inhibition of carrageenan-induced paw edema at 100 mg/kg, ip administered 30 mins before carrageenan challenge measured before 24 hrs by plethysmometer; assay type: functional, organism-based; set-up: dose 100 mg/kg; summary of the method: as §2
[22] = Antitumor activity against mouse EAC cells xenografted in BALB/C mouse assessed as inhibition of tumor growth at 30 mg/kg, ip administered every 3 days measured on day 15 relative to control; assay type: functional; settings: Ehrlich, route intraperitoneal; summary of the method: as §4
[23] = Antitumor activity against mouse EAC cells xenografted in BALB/C mouse assessed as inhibition of increase in tumor volume at 3 mg/kg, ip administered every 3 days measured on day 15 relative to control; assay type: functional; settings: Ehrlich, route intraperitoneal; summary of the method: as §4
Mus musculus [24] = experiment: Acute toxicity in BALB/C mouse assessed as reduction of body weight at up to 3 mg/kg, ip after 15 days; assay type: organism-based; set-up: dose 3 mg/kg, route intraperitoneal; settings: in vivo, 360 h
Summary of the method: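 Balb/C mice (n = 8/group) carrying Ehrlich footpad tumours, given ip doses every third day from day 3 (four treatments), vehicle 0.9% saline. Animals weighed and watched for toxicity throughout; body-weight loss recorded at the end of the experiment, day 15.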

Mus musculus [25] = experiment: Antiinflammatory activity in ip dosed BALB/C mouse assessed as inhibition of carrageenan-induced paw edema administered 30 mins before carrageenan challenge measured after 24 hrs by plethysmometer; assay type: functional, organism-based; summary of the method: as §2
Mus musculus [26] = experiment: Antiinflammatory activity in BALB/C mouse assessed as inhibition of carrageenan-induced paw edema at 5 mg/kg, ip administered 30 mins before carrageenan challenge measured before 24 hrs by plethysmometer; assay type: functional, organism-based; set-up: dose 5 mg/kg; summary of the method: as §2
[27] = Antitumor activity against mouse EAC cells xenografted in BALB/C mouse assessed as reduction of tumor weight at 3 mg/kg, ip administered every 3 days measured on day 15 relative to control; assay type: functional; settings: Ehrlich, route intraperitoneal; summary of the method: as §5
[28] = Antitumor activity against mouse EAC cells xenografted in BALB/C mouse assessed as inhibition of increase in tumor volume at 3 mg/kg, ip administered every 3 days measured on day 7 relative to control; assay type: functional; settings: Ehrlich, route intraperitoneal; summary of the method: as §4
Mus musculus [29] = experiment: Acute toxicity in BALB/C mouse assessed as reduction of body weight at up to 50 mg/kg, ip after 15 days; assay type: organism-based; set-up: dose 50 mg/kg, route intraperitoneal; settings: in vivo, 360 h; summary of the method: as §1
[30] = Antitumor activity against mouse EAC cells xenografted in BALB/C mouse assessed as reduction of tumor weight at 50 mg/kg, ip administered every 3 days measured on day 15 relative to control; assay type: functional; settings: Ehrlich, route intraperitoneal; summary of the method: as §5
[31] = Antitumor activity against mouse EAC cells xenografted in BALB/C mouse assessed as inhibition of increase in tumor volume at 50 mg/kg, ip administered every 3 days measured on day 15 relative to control; assay type: functional; settings: Ehrlich, route intraperitoneal; summary of the method: as §4
[32] = Antitumor activity against mouse EAC cells xenografted in BALB/C mouse assessed as inhibition of increase in tumor volume at 50 mg/kg, ip administered every 3 days measured on day 13 relative to control; assay type: functional; settings: Ehrlich, route intraperitoneal; summary of the method: as §4

Compound	TGI (786-0) [µM]	TGI (NCI-H460) [µM]	TGI (U-251) [µM]	TGI [7] [µM]	TGI (OVCAR-3) [µM]	TGI (MCF7) [µM]	TGI [9] [µM]	Activity (Mus musculus [11])	TGI (UACC-62) [µM]	TGI (HT-29) [µM]	Activity (Mus musculus [19])	further results
O=C1C=CCC(/C=C/c2ccccc2)O1 (racemic)	22.4	36.4	18.2	6.38	18.8	22.7	18.2	Non-toxic	23.2	29.2	Non-toxic	Activity (Mus musculus [1]): Non-toxic; inhibition (Mus musculus [2]): inactive; inhibition in vivo at 300 mg/kg [3]: 66.7%; inhibition (Mus musculus [4]): inactive; inhibition (Mus musculus [5]): Active; inhibition in vivo at 300 mg/kg [6]: 41.8%; inhibition in vivo at 30 mg/kg [8]: 50%; inhibition (Mus musculus [10]): Active; inhibition in vivo at 100 mg/kg [12]: 31.6%; inhibition (Mus musculus [13]): Active; inhibition (Mus musculus [14]): Active; inhibition (Mus musculus [15]): Active; inhibition in vivo at 300 mg/kg [16]: 35.7%; inhibition in vivo at 100 mg/kg [17]: 41.7%; inhibition in vivo at 100 mg/kg [18]: 40.9%; inhibition in vivo at 30 mg/kg [20]: 36.7%; inhibition (Mus musculus [21]): Active; inhibition in vivo at 30 mg/kg [22]: 48.5%
COc1cccc2c1C(=O)c1c(O)c3c(c(O)c1C2=O)C[C@@](O)(C(=O)CO)C[C@@H]3O[C@H]1C[C@H](N)[C@H](O)[C@H](C)O1 [DOXORUBICIN]	7.86	2.37	1.42	2.83	10.2	11	4.03	–	0.32	16.4	–	inhibition in vivo at 3 mg/kg [23]: 34.7%; Activity (Mus musculus [24]): 2.5 g; inhibition (Mus musculus [25]): Dose-dependent effect; inhibition (Mus musculus [26]): Active; inhibition in vivo at 3 mg/kg [27]: 28%; inhibition in vivo at 3 mg/kg [28]: 42.7%
O=C1C=CC[C@H](/C=C/c2ccccc2)O1 [GONIOTHALAMIN]	18.6	32.4	13.4	1.2	8.31	21.7	13.5	Non-toxic	21.6	22	Non-toxic	Activity (Mus musculus [29]): Non-toxic; inhibition in vivo at 50 mg/kg [30]: 25.3%; inhibition in vivo at 50 mg/kg [31]: 37.4%; inhibition in vivo at 50 mg/kg [32]: 21.9%
